Active and inactive are the calls of the source. The rule behind the calls is not given here.
What was measured:
[1] = molecular target: Matrix metalloproteinase-9 (Homo sapiens, UniProt P14780); test: Inhibition of MMP9
HeLa [2] = test: cells; assay type: functional, cell-based; settings: Homo sapiens, 24 h
HeLa [3] = test: cells; assay type: functional, cell-based; settings: Homo sapiens, 48 h
[4] = molecular target: Histone deacetylase 3/Nuclear receptor corepressor 2 (HDAC3/NCoR2) (Homo sapiens, UniProt O15379); test: Inhibition of human recombinant HDAC3/NCoR2 using fluorophore-conjugated substrate Boc-L-Lys(Ac)-AMC; assay type: protein-complex assay
HepG2 [5] = test: cells; assay type: functional, cell-based; settings: Homo sapiens, HepG2, 48 h
Histone deacetylase 7 = molecular target: T1, Histone deacetylase 7 (Homo sapiens, UniProt Q8WUI4); test: Inhibition of human recombinant HDAC7 using fluorophore-conjugated substrate Boc-L-Lys(Ac)-AMC after 60 mins
T1 sequence (Q8WUI4 whole entry): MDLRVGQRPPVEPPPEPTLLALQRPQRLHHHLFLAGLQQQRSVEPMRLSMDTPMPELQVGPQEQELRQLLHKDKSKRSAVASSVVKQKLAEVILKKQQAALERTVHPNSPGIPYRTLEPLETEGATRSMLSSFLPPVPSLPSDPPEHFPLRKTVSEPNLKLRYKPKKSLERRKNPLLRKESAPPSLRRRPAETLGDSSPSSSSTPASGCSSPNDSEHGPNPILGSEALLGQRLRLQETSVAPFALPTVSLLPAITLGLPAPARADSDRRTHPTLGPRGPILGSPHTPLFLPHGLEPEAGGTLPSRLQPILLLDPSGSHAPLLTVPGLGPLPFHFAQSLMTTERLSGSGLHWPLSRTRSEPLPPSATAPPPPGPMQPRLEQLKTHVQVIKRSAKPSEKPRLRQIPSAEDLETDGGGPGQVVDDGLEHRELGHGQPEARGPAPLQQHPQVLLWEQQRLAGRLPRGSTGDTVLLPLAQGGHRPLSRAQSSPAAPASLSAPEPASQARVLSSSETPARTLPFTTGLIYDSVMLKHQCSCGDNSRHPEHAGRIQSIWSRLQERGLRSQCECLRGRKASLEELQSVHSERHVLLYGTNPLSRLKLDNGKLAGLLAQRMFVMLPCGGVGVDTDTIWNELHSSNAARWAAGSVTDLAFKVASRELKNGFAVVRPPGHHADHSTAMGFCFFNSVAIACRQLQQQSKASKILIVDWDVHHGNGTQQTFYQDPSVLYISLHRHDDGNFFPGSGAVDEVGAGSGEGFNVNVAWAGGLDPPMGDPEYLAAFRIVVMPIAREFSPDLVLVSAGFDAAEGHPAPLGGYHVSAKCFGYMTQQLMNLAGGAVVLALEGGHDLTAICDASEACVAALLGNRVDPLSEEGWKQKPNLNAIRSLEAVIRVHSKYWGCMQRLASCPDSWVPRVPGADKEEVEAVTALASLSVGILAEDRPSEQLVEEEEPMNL

SH-SY5Y [6] = test: cells; assay type: functional, cell-based; settings: Homo sapiens, 24 h
HepG2 [7] = test: Induction of apoptosis in human HepG2 cells assessed as cleavage of caspase 3 at 1 to 10 uM after 24 hrs by Western blot analysis; assay type: functional, cell-based
In short: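 HepG2 cells are seeded at 2.7×10^5 cells/well in D7 medium (DMEM, 7% FBS), refed after 24 h, and after 1 h at 37 °C treated with DMSO or 1, 5 or 10 µM inhibitor. Lysis is in ice-cold 1% CHAPSO buffer (50 mM Hepes pH 7.4), 45 min at 4 °C. Immunoblots are probed for cleaved caspase 3 Asp175, acetyl-Lys373 p53, total p53 and GAPDH, detected by chemiluminescence, with band densitometry.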

[8] = molecular target: T2, Polyamine deacetylase HDAC10 (Homo sapiens, UniProt Q969S8); test: Inhibition of human recombinant HDAC10 using fluorophore-conjugated substrate Boc-L-Lys(Ac)-AMC after 60 mins
T2 sequence (Q969S8 whole entry): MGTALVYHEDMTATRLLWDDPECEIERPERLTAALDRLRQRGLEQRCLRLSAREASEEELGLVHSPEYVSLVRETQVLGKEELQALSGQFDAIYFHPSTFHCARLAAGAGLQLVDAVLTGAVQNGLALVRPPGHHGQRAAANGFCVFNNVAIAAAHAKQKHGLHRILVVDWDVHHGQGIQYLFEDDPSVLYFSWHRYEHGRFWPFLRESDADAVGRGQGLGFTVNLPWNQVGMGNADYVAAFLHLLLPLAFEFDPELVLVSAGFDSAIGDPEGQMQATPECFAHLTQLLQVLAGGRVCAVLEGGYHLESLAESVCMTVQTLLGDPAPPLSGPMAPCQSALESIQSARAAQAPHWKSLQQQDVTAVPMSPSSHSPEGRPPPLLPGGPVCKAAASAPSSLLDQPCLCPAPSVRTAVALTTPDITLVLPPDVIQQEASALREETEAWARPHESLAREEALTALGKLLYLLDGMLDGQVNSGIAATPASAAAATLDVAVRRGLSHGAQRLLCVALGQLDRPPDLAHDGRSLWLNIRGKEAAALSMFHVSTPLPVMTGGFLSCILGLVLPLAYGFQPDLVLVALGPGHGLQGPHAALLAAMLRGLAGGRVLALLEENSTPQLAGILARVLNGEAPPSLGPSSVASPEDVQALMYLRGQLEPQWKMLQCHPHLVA

SH-SY5Y [9] = test: Neuroprotective activity against LY294002-induced stress in retinoic acid differentiated human SH-SY5Y cells assessed as cell survival at 0.5 uM; assay type: functional, cell-based
In short: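 SH-SY5Y cells are differentiated for 7–8 days in 1% FBS medium with 10 µM retinoic acid, then seeded at 2×10^4 cells/well in 1% FBS medium with 5 µM RA. After 24 h they go into phenol-red-free 1% FBS/RA medium with DMSO or 0.5–50 µM inhibitor, without or with 100 µM LY294002, for 24 h. Readout: XTT viability as % survival vs vehicle, four replicates ± SD, one-way ANOVA with Dunnett.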

Stromelysin-1 = Stromelysin-1 (Homo sapiens, UniProt P08254); test: Inhibition of MMP3 assessed as activity remaining at […]
Chain of Stromelysin-1 (P08254 100-477 limits assumed): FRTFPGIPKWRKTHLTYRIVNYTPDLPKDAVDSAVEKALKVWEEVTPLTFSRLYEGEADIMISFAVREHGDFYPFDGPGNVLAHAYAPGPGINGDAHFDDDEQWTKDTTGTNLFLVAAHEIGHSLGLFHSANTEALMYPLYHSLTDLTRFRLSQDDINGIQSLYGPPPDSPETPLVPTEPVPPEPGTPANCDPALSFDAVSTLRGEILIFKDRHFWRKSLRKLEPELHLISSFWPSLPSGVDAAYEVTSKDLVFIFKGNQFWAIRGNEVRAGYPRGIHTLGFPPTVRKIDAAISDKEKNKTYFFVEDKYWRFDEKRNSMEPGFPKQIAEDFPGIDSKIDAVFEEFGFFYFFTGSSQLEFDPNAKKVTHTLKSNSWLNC

Chain of Histone deacetylase 3/Nuclear receptor corepressor 2 (HDAC3/NCoR2) (O15379 whole entry): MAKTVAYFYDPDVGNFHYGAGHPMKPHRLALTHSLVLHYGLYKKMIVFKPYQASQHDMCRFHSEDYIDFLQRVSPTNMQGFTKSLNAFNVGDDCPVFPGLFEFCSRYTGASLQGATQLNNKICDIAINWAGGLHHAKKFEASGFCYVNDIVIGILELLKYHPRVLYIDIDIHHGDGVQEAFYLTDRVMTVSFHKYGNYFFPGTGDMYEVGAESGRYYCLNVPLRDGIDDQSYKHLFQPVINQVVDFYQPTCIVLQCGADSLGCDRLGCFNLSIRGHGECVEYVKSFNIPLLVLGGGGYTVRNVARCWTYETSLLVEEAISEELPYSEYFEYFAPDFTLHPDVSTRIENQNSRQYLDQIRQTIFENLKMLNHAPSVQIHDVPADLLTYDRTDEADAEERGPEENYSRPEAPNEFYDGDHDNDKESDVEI
Chain of Histone deacetylase 3/Nuclear receptor corepressor 2 (HDAC3/NCoR2) (Q9Y618 whole entry, further chain): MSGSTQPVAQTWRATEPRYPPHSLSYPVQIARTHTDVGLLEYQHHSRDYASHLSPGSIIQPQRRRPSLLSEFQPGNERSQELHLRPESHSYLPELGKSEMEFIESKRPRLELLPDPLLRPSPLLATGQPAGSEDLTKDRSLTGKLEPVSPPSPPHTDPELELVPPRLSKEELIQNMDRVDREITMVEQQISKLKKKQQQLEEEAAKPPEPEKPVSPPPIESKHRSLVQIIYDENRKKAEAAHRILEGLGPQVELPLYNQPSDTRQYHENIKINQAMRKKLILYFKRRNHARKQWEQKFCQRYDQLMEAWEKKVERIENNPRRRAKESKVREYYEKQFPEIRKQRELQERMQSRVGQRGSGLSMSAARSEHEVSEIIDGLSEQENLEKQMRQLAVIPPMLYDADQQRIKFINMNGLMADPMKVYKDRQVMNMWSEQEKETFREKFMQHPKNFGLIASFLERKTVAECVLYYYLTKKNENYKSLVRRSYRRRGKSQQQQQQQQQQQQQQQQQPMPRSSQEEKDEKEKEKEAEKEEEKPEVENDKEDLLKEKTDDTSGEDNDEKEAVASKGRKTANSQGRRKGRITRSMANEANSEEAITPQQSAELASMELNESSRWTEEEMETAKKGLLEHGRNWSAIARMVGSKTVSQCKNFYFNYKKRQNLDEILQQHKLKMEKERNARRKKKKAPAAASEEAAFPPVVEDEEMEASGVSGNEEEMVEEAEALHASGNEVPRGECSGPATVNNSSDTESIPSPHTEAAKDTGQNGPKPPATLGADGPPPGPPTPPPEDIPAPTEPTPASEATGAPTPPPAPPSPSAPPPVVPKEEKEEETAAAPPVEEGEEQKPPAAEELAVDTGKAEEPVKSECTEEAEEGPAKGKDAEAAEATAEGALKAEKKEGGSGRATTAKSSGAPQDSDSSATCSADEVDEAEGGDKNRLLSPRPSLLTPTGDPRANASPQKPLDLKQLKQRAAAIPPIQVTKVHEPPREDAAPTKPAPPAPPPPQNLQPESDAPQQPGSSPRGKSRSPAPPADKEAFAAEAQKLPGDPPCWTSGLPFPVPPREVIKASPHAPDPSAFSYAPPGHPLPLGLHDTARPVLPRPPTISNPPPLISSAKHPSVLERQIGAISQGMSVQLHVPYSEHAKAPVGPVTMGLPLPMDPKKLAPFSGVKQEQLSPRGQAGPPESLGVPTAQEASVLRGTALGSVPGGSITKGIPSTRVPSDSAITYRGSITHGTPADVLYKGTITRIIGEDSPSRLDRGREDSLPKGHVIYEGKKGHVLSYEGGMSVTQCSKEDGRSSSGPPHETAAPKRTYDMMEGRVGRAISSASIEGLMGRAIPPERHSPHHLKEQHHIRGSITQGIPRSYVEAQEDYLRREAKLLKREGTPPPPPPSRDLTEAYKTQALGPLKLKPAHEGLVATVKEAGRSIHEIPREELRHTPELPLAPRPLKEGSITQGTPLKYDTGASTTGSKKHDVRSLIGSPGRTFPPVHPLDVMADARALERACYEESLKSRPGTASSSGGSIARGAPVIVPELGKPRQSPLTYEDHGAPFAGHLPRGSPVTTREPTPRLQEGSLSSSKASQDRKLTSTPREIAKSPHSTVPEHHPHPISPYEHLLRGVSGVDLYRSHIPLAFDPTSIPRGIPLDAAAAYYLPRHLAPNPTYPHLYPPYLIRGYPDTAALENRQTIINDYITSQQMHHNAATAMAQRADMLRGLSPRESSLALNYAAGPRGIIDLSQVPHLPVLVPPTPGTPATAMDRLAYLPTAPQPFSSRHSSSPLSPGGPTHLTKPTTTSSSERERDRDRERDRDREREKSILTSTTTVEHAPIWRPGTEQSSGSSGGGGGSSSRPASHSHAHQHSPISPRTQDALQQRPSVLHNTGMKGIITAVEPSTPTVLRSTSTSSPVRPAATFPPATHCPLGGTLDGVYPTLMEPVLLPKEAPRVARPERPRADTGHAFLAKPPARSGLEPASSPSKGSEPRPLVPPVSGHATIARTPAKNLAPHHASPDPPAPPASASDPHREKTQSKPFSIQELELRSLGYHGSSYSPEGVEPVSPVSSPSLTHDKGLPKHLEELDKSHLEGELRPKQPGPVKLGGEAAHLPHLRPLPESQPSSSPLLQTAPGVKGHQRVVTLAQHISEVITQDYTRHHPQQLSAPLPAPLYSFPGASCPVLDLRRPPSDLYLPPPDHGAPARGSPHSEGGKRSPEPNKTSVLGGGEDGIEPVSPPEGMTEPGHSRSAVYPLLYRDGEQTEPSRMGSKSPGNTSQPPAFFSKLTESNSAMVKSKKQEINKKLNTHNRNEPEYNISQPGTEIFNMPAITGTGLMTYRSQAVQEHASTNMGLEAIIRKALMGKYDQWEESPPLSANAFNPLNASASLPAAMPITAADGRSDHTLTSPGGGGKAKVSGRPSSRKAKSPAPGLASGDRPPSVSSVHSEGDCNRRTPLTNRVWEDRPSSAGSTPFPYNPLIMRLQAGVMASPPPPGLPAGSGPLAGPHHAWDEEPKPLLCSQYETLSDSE
Chain of Matrix metalloproteinase-9 (P14780 whole entry): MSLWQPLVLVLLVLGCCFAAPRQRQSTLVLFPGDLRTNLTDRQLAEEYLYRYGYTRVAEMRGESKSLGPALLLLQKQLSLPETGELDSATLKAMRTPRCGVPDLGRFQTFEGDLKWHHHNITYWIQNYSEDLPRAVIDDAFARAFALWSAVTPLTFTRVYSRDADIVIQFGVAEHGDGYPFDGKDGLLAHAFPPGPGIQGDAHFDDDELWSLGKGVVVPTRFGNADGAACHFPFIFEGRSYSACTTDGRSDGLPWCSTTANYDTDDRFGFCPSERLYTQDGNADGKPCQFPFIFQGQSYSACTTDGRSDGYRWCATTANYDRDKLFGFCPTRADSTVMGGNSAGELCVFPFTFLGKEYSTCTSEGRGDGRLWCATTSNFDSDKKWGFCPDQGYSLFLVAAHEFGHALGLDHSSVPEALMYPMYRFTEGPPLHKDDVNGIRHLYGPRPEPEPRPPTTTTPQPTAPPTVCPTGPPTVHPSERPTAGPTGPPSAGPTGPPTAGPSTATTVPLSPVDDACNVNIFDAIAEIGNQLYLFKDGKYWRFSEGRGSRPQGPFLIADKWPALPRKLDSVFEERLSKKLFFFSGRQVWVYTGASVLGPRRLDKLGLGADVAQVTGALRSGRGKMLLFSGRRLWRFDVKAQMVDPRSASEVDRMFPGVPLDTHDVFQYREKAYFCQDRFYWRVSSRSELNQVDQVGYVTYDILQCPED

SMILES | IC50 [1] [µM] | EC50 (HeLa [2]) [µM] | EC50 (HeLa [3]) [µM] | IC50 [4] [µM] | EC50 (HepG2 [5]) [µM] | IC50 (Histone deacetylase 7) [µM] | EC50 (SH-SY5Y [6]) [µM] | Activity (HepG2 [7]) | IC50 [8] [µM] | Activity (SH-SY5Y [9]) | Activity (Stromelysin-1) [%]
[N-]=[N+]=NCc1cc(N=[N+]=[N-])cc(C(=O)Nc2ccc(-c3cc(C(=O)NCCCCCCC(=O)NO)no3)cc2)c1 | 22.9 | 26.5 | 10.7 | 0.045 | 11.5 | 2.23 | > 50 | Active | 0.776 | – | –
[N-]=[N+]=NCc1cc(Cn2cc(NC(=O)CCCCCCC(=O)NO)cn2)cc(N=[N+]=[N-])c1 | – | 30.6 | 23.7 | 0.128 | 24.3 | 4.51 | > 50 | – | 0.14 | Active | > 70
